According to ChEMBL document CHEMBL3259739, “Synthesis and structure-activity relationship of trisubstituted thiazoles as Cdc7 kinase inhibitors” (Eur J Med Chem, 2014):

target: Serine/threonine-protein kinase PLK1 (Homo sapiens) (UniProt P53350); experiment: Inhibition of PLK1 (unknown origin) at 1 uM relative to control; settings: values are per cent of control
Outline: (§1)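 KinomeSCAN competitive binding panel of 100 kinases; compounds tested at 1 µM in duplicate; read-out is percent […] control.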

Serine/threonine-protein kinase PLK1 (Homo sapiens), sequence (P53350 whole entry): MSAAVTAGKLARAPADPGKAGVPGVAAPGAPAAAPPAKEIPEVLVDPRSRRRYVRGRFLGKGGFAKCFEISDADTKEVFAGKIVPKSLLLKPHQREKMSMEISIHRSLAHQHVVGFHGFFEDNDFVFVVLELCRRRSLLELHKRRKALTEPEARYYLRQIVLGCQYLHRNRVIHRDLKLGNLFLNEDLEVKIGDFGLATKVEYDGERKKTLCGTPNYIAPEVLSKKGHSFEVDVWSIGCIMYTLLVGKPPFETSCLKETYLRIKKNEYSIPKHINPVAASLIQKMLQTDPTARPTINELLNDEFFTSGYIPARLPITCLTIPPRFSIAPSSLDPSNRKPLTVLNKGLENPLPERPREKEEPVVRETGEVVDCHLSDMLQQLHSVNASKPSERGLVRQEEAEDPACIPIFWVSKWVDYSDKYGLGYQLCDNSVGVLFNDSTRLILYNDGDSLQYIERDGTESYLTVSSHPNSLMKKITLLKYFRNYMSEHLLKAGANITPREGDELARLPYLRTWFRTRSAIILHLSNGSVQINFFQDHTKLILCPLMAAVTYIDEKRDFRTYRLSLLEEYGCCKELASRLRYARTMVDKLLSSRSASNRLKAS

Row | residual binding, % of control [%] | Structure (SMILES)
1 | 88 | COc1ccc(-c2nc(-c3ccnc(N)n3)sc2C(N)=O)c(Cl)c1
2 | 100 | CCOC(=O)c1sc(-c2ccncc2)nc1O

Row | Structure (SMILES) | residual binding, % of control [%]
3 | NC(=O)c1sc(-c2ccnc(N)n2)nc1-c1ccc(Cl)cc1Cl | 100

target: T1, Serine/threonine-protein kinase PLK4 (Homo sapiens) (UniProt O00444); experiment: Inhibition of PLK4 (unknown origin) at 1 uM relative to control; settings: values are per cent of control; outline: as §1
T1 sequence (whole entry): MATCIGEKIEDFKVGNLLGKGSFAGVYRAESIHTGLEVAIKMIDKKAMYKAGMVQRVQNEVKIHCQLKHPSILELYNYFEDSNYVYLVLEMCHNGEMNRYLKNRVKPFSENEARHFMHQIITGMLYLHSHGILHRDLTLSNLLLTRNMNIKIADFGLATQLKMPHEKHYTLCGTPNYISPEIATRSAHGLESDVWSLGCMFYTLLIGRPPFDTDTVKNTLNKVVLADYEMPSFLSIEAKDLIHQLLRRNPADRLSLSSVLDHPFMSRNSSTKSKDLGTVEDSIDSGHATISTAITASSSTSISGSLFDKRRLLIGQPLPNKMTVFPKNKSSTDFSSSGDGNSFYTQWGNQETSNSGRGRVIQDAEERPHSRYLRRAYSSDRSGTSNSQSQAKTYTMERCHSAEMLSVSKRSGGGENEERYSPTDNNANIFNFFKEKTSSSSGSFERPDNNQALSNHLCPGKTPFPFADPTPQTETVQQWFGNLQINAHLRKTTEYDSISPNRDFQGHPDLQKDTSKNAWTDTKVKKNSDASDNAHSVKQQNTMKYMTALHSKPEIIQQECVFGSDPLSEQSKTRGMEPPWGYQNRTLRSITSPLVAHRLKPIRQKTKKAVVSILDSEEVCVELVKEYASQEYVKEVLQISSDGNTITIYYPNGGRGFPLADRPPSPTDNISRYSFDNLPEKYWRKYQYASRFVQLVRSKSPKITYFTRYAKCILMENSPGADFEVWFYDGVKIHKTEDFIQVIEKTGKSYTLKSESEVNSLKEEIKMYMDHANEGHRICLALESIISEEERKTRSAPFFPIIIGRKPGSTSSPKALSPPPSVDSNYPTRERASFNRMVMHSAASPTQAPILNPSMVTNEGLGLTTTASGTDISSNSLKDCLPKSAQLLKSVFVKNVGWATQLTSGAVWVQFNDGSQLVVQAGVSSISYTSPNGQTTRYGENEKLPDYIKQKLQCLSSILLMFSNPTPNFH

Row | residual binding, % of control [%] | Structure (SMILES)
4 | 100 | COc1ccc(-c2nc(-c3ccnc(N)n3)sc2C(N)=O)c(Cl)c1
5 | 100 | CCOC(=O)c1sc(-c2ccncc2)nc1O

Row | Structure (SMILES) | residual binding, % of control [%]
6 | NC(=O)c1sc(-c2ccnc(N)n2)nc1-c1ccc(Cl)cc1Cl | 92

target: Ribosomal protein S6 kinase alpha-5 (Homo sapiens) (UniProt O75582); experiment: Inhibition of RPS6KA5 (unknown origin) at 1 uM relative to control; settings: values are per cent of control
Sequence (O75582 whole entry, looked up): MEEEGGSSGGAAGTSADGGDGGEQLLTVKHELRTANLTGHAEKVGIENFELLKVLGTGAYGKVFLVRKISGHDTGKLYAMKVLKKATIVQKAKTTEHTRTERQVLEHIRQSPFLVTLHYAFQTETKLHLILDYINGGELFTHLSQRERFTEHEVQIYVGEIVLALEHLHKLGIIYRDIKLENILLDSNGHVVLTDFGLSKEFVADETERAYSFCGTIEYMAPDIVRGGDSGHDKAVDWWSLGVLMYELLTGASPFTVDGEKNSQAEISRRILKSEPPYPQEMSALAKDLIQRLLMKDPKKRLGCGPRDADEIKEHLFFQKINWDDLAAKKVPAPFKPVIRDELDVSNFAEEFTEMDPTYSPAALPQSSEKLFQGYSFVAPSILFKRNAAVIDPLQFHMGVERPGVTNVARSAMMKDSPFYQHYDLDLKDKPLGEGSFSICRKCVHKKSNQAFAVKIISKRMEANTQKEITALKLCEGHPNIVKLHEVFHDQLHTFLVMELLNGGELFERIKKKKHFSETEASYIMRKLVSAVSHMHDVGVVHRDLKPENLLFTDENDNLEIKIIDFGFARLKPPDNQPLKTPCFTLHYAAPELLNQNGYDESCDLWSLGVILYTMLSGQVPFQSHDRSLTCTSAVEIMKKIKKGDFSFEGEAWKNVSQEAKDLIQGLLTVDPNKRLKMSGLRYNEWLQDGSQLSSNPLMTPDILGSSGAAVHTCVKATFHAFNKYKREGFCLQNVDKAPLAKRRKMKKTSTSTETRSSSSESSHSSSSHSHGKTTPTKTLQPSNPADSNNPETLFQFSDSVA

Row | residual binding, % of control [%] | Structure (SMILES)
7 | 100 | COc1ccc(-c2nc(-c3ccnc(N)n3)sc2C(N)=O)c(Cl)c1
8 | 100 | CCOC(=O)c1sc(-c2ccncc2)nc1O

Row | Structure (SMILES) | residual binding, % of control [%]
9 | NC(=O)c1sc(-c2ccnc(N)n2)nc1-c1ccc(Cl)cc1Cl | 100

target: T2, Rhodopsin kinase GRK1 (Homo sapiens) (UniProt Q15835); experiment: Inhibition of GRK1 (unknown origin) at 1 uM relative to control; values are per cent of control; settings: not given
T2 sequence (whole entry): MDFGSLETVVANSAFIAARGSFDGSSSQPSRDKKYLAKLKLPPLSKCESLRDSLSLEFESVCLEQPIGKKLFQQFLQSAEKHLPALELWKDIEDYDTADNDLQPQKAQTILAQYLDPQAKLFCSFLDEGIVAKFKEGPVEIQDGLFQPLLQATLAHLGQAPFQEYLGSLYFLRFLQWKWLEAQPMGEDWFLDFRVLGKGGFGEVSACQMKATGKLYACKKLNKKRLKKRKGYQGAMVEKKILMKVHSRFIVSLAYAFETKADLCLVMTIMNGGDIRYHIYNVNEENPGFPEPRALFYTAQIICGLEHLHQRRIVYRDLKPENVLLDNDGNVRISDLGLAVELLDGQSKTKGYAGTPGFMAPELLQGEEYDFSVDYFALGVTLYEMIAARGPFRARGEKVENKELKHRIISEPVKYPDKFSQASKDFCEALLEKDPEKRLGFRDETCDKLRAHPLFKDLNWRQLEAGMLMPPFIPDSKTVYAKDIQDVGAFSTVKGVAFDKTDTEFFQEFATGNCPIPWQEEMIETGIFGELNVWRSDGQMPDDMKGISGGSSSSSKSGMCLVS

Row | residual activity [%] | Structure (SMILES)
10 | 100 | COc1ccc(-c2nc(-c3ccnc(N)n3)sc2C(N)=O)c(Cl)c1
11 | 99 | CCOC(=O)c1sc(-c2ccncc2)nc1O

Row | Structure (SMILES) | residual activity [%]
12 | NC(=O)c1sc(-c2ccnc(N)n2)nc1-c1ccc(Cl)cc1Cl | 75

target: T3, Serine/threonine-protein kinase 4 (Homo sapiens) (UniProt Q13043); experiment: Inhibition of MST2 (unknown origin) at 1 uM relative to control; values are per cent of control; settings: not given
T3 sequence (whole entry): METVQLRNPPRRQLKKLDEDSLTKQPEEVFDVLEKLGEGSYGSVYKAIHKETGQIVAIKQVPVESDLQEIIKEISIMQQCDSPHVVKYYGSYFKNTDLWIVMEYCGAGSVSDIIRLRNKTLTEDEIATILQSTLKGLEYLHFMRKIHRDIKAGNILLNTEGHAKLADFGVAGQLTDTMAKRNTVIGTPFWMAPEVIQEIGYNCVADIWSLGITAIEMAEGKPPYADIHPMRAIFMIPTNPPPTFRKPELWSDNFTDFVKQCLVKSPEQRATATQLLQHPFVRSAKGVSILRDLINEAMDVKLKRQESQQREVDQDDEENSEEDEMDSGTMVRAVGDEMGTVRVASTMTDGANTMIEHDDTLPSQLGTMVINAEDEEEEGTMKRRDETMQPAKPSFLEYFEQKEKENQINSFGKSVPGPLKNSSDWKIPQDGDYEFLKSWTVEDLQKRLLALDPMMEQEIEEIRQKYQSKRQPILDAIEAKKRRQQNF

Row | residual activity [%] | Structure (SMILES)
13 | 71 | COc1ccc(-c2nc(-c3ccnc(N)n3)sc2C(N)=O)c(Cl)c1
14 | 84 | CCOC(=O)c1sc(-c2ccncc2)nc1O

Row | Structure (SMILES) | residual activity [%]
15 | NC(=O)c1sc(-c2ccnc(N)n2)nc1-c1ccc(Cl)cc1Cl | 100

target: T4, Aurora kinase A (Homo sapiens) (UniProt O14965); experiment: Inhibition of AURKA (unknown origin) at 1 uM relative to control; values are per cent of control; settings: not given
T4 sequence (whole entry): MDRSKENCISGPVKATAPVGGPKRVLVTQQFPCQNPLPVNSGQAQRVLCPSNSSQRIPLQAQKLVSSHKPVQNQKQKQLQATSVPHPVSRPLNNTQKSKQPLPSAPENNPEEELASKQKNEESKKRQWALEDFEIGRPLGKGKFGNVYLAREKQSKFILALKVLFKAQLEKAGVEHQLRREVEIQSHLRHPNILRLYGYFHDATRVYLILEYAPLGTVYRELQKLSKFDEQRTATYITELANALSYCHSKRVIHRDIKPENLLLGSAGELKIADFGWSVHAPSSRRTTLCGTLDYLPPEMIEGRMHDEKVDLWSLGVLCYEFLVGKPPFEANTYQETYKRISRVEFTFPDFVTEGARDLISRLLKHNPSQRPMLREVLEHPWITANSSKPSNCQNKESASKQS

Row | residual activity [%] | Structure (SMILES)
16 | 55 | COc1ccc(-c2nc(-c3ccnc(N)n3)sc2C(N)=O)c(Cl)c1
17 | 100 | CCOC(=O)c1sc(-c2ccncc2)nc1O

Row | Structure (SMILES) | residual activity [%]
18 | NC(=O)c1sc(-c2ccnc(N)n2)nc1-c1ccc(Cl)cc1Cl | 77

target: LIM domain kinase 1 (Homo sapiens) (UniProt P53667); experiment: Inhibition of LIMK1 (unknown origin) at 1 uM relative to control; values are per cent of control; settings: not given
Sequence (P53667 whole entry, looked up, the tested form may be a part): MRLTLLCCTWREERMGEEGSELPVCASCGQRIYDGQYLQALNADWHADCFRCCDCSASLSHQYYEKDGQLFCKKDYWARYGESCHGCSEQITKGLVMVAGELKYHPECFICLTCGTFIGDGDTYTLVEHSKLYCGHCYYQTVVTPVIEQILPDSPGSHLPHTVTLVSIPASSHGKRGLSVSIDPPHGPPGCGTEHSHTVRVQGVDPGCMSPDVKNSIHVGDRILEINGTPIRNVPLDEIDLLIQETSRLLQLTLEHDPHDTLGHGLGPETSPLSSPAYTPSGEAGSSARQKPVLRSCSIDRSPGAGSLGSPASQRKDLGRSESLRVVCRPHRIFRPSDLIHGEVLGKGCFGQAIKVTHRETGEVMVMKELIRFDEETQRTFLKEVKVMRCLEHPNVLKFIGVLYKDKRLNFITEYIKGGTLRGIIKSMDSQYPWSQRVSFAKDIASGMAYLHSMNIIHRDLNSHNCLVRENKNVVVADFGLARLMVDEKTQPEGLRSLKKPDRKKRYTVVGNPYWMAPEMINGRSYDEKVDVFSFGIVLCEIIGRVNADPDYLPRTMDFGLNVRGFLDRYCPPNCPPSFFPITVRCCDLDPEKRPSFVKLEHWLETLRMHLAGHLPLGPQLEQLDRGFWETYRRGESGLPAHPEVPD

Row | residual activity [%] | Structure (SMILES)
19 | 78 | COc1ccc(-c2nc(-c3ccnc(N)n3)sc2C(N)=O)c(Cl)c1
20 | 100 | CCOC(=O)c1sc(-c2ccncc2)nc1O

Row | Structure (SMILES) | residual activity [%]
21 | NC(=O)c1sc(-c2ccnc(N)n2)nc1-c1ccc(Cl)cc1Cl | 100

target: Cyclin-dependent kinase 4/cyclin D1 (Homo sapiens) (UniProt P11802+P24385); experiment: Inhibition of CDK4-cyclinD1 (unknown origin) at 1 uM relative to control; values are per cent of control; settings: not given

Row | residual activity [%] | Structure (SMILES)
22 | 98 | COc1ccc(-c2nc(-c3ccnc(N)n3)sc2C(N)=O)c(Cl)c1
23 | 100 | CCOC(=O)c1sc(-c2ccncc2)nc1O

Row | Structure (SMILES) | residual activity [%]
24 | NC(=O)c1sc(-c2ccnc(N)n2)nc1-c1ccc(Cl)cc1Cl | 100
